Like-named read-outs stand apart in the source and are kept apart here.
Columns and labels:
CYP2E1 [1] = details: in vitro competition assay; cited from earlier work
[2] = cited from earlier work
[3] = cited from earlier work; remark: listed apart in the source
[4] = format: in vivo, mice
In short: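 Mice (isoflurane-anesthetized or awake) given IV tracer (>99% radiochemical purity, in 95% 20 mM sodium phosphate pH 8.0/5% EtOH); euthanized 35 min later. Brain homogenized in 0.4 N HClO4 (~1:2 w/v) by 30 s ultrasonication at 4 °C, spun 21,000 RCF, 8 °C, 7 min. Plasma and pH-neutralized supernatant passed through 10K filter, then radio-HPLC on C18 with 10 mM NH4HCO3 pH 8.0/MeCN (96:4). Samples kept on ice. Percent parent fraction reported.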

[5] = format: in vivo, mice; remark: listed apart in the source
[6] = not told; cited from earlier work
CYP2E1 [7] = details: humans, DSF treatment; cited from earlier work
[8] = humans, 24h after oral administration of ^14C-labeled 4AP; cited from earlier work

## Nc1ccncc1F [3F4AP, 3-fluoro-4-aminopyrdine]
CYP2E1 [1]
  affinity of CYP2E1 relative to the affinity for 4AP: 50 times

## Nc1ccncc1[18F] [[^18F]3F4AP, 3-[^18F]fluoro-4-aminopyridine]
[2]; awake humans, brain TAC, Fig. 3A
  brain SUV 90 min post-injection: 0.54
[2]; awake humans, whole blood, 90 min
  SUV90 min-WB (human): 0.87
[2]; humans, 1h post-injection
  parent remaining in blood: less than 50%
[3]; NHPs, brain, 4 min
  brain uptake SUV at 4 min: > 3
[3]; NHPs, up to 2h post-injection
  parent fraction (metabolic stability): > 90%
[3]; anesthetized NHPs, brain TAC, Fig. 3A
  brain SUV 90 min post-injection: ~ 1.50
[3]; anesthetized NHPs, whole blood, 90 min
  SUV90 min-WB (NHP): 0.946
[4]; brain, awake mice, 35 min post-tracer, n = 8, mean ± SEM
  percent parent fraction in brain (%PFawk-br): 80.3 ± 2.7%
[4]; brain, isoflurane-anesthetized mice, 35 min
  proportion of radiometabolites in the brain, anesthetized mice: 1.6%
[4]; brain, isoflurane-anesthetized mice, 35 min post-tracer, n = 5, mean ± SEM
  percent parent fraction in brain (%PFiso-br): 98.4 ± 0.2%
[4]; plasma, awake mice, 35 min
  concentration of metabolites in plasma, awake mice: 82.3%
[4]; plasma, awake mice, 35 min post-tracer, n = 11, mean ± SEM
  percent parent fraction in plasma (%PFawk-pl): 17.7 ± 1.7%
[4]; plasma, isoflurane-anesthetized mice, 35 min
  concentration of metabolites in plasma, anesthetized mice: 25.2%
[4]; plasma, isoflurane-anesthetized mice, 35 min post-tracer, n = 10, mean ± SEM
  percent parent fraction in plasma (%PFiso-pl): 74.8 ± 1.6%
[5]; brain, 35 min post-injection, IV, awake mice, n = 20, mean ± SEM
  SUV35 min-br (awk mice): 0.28 ± 0.04
[5]; euthanized at 60 sec (1 min) post-tracer injection, Fig. S1
  WB and brain SUV values, awake vs anesthetized mice: no significant differences
[5]; whole blood, 35 min post-injection, IV, awake mice, mean ± SEM
  SUV35 min-WB (awk mice): 0.51 ± 0.05
[5]; whole blood, 35 min post-injection, IV, isoflurane-anesthetized mice, mean ± SEM
  SUV35 min-WB (iso mice): 0.66 ± 0.08

## Nc1cc[n+]([O-])cc1F [3F4AP N-oxide]
[6]
  permeability across an artificial brain membrane: low permeability

## Nc1c(O)cncc1F [5-hydroxy-3F4AP]
[6]
  permeability across an artificial brain membrane: low permeability

## CCN(CC)C(=S)SSC(=S)N(CC)CC [DSF, disulfiram]
CYP2E1 [7]
  prevention of clinical isoflurane metabolism: 80–90%

## Nc1ccncc1 [4AP, 4-aminopyridine]
[8]
  radioactive species recovered in urine corresponding to the unchanged drug: ~ 90%

— paper PMC11482445 (Journal of neurochemistry, 2024)
